# Only a selection was taken, and hits are over-represented in it overall.
# ALR H2O2 inh: inhibitors of human sulfhydryl oxidase ALR. P55789. purified ALR, DTT oxidation, H2O2 HRP-luminol luminescence. inhibition, % (concentration not given with the values). actives 3.8% (n = 290,000). AID 485317;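 active = mean replicate inhibition above about 79%, with every replicate also reaching it, limit read from the data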
# Target sequence (P55789 whole entry, looked up): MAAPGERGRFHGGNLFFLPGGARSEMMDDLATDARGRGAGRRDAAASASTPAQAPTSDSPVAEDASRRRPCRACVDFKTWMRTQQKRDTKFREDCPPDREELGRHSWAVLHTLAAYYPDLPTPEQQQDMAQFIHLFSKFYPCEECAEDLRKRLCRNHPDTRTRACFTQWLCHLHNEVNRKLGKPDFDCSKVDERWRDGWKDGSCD
# Glyco luc inh: blocks N-linked glycosylation in D54 reporter cells | D54 ERlucT glycosylation luciferase reporter, 24 h; percent of 100 nM tunicamycin response | reporter increase, % at 12.5 µM | actives 0.23% (n = 360,000);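 active = mean luciferase reporter signal, scaled so untreated is 0 and the glycosylation-blocking control 100, at or above a set limit in every replicate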;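 also: luciferase carries N-glycosylation sites so blocking glycosylation raises the light; 0% = median of neutral control wells and 100% = median of 100 nM tunicamycin wells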
# T cell HTS: T cell immune modulation candidate; 2C CD8+ T cell-vesicle binding, flow cytometry; stronger effect = lower value; response (vesicle binding), % at 7 µM; actives 0.068% (n = 330,000);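 active = response, share of CD8 T cells binding vesicles, and their 90th percentile fluorescence all below set limits, cut at about 80% in these data, passing the limit was not always enough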;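 also: values below 100% mean blocked vesicle binding to the CD8+ T cells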
#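 Also added: QL9-peptide-loaded Drosophila micro-vesicles bearing Ld, ICAM-1 and B7-1; Test system: purified 2C TCR transgenic mouse naive CD8+ T cells; Measured by: cytometric PE anti-B7-1 and Alexa647 anti-CD8 signals after 1% paraformaldehyde fixation; Timing: binding step 1.5 h, 37 °C, antibody labelling 20 min, ice.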
# * marks the source's active call; other numbers are inactive results; i = inactive; · = no result given.
SMILES,ALR H2O2 inh,Glyco luc inh,T cell HTS
S=c1nc(-c2ccccc2)n(Cc2cccnc2)c2c1CCCC2,94*,·,265
CCc1cc(-c2n[nH]c(=S)n2N)n(C)n1,95*,2,162
CCn1c(C)nnc1SCC(=O)Nc1cccc(C(F)(F)F)c1,-4,0,540
CCCCN1CC(N2CCN(CCN(C)C)CC2)CS1(=O)=O (stereo not given),·,1,·
O=C1C=C(O)c2c(O)cc(O)c(O)c2C1=O,98*,-4,155
O=C(C1CN(C(=O)c2cc3ccccc3o2)c2ccccc2O1)N1CCCCC1 (stereo not given),·,-1,·
COc1cc(C(=O)Nc2ccncc2)cc(OC)c1OC,-4,4,290
O=C(c1ccccc1)c1ccc(C(=O)N2CCN(c3ccccc3O)CC2)cc1,·,-1,·
CCn1c(=O)c(=O)[nH]c2cc(C(=O)Nc3ccc(S(=O)(=O)N4CCCC4)cc3)ccc21,-14,-2,173
CCCN(C(=O)CCNC(=O)Cn1cnc2ccccc2c1=O)c1cccc(C)c1,0,1,237
COc1ccccc1NC(=O)C1CCN(C(=O)NCc2ccccc2)CC1,3,3,329
CC1(C(=O)NS(=O)(=O)c2ccccc2C(F)(F)F)CCN1C(=O)c1cccc(F)c1 (stereo not given),·,0,·
O=S(=O)(NC1CCCCC1Nc1ccccc1)c1ccccc1 (stereo not given),99*,-1,158
O=C(CC(=O)c1cccs1)c1ccncc1,·,-2,·
Cc1ccc(S(=O)(=O)N2CCOCC2)cc1NC(=O)CN1C(=O)CN(C)C1=O,·,3,·
COC(=O)/C=C/C(=O)Nc1ccc(O)c(Cl)c1,100*,-4,108
C=C1C(=O)O[C@@H]2[C@H]1[C@@H](OC(=O)/C(C)=C/C)C/C(C)=C\C(=O)/C=C(\C)[C@@H]2O,52,8,644
COc1ccc2cc(/C=N/NC(=O)CSCc3ccc([N+](=O)[O-])cc3)c(Cl)nc2c1,99*,-1,624
COc1ncnc2c1ncn2CCCNCCCN1CCCC1=O,·,0,·
COc1ccccc1N1CCN(/N=C/c2cc(OC)c(OC)c(OC)c2)CC1,27,1,266
CN(Cc1ccccc1)C(=O)Nc1c(Cl)cccc1Cl,·,-1,·
Cc1cc(-c2n[nH]c(=S)n2/N=C/c2sccc2C)n[nH]1,58,4,214
O=C(O)/C=C/C(=O)Nc1cccnc1,-5,-3,261
COc1ccc(CN(C)C[C@@H]2OCc3cnnn3CCCC(=O)N([C@@H](C)CO)C[C@H]2C)cc1,·,-1,·
CCOC(=O)c1sc(-c2ccc(Cl)cc2Cl)nc1O,97*,3,246
SMILES,ALR H2O2 inh,Glyco luc inh,T cell HTS
CCCC[n+]1ccn(-c2nc3ccccc3nc2[N-]S(=O)(=O)c2ccc(C)cc2)c1,-4,-4,449
Nc1ccn([C@@H]2O[C@H](C(=O)N[C@H]3c4ccccc4C[C@H]3O)[C@@H](O)[C@H]2O)c(=O)n1,·,1,·
C[C@H](CO)N1C[C@H](C)[C@@H](CN(C)C(=O)Nc2ccc3c(c2)OCCO3)OCc2cnnn2CCCC1=O,·,0,·
Cc1ccc(C(=O)OCn2ncc(Cl)c(Cl)c2=O)cc1,47,-24,185
CCn1c(SCC(=O)Nc2cc(C)on2)nnc1-c1cccc(C)c1,0,-1,178
CC(=O)NC(=S)Nc1sc2c(c1C(N)=O)CCC(C)C2 (stereo not given),89*,-2,303
CCCCc1ccc(NC(=O)CSc2nc(=O)n(CCCN3CCOCC3)c3c2CCC3)cc1,99*,3,171
COc1ccc(C(N)c2csc(Nc3nncc4ccccc34)n2)cc1 (stereo not given),·,-2,·
CN(CC(=O)Nc1ccccc1C(F)(F)F)C(=O)Cc1ccc(S(=O)(=O)N2CCOCC2)s1,-1,1,356
Cc1cc(-c2nc3ncccc3o2)ccc1NC(=S)NC(=O)C(C)C,-5,0,407
CC(NC(=O)c1cccnc1)C(c1cccs1)N1CCN(c2ccccc2F)CC1 (stereo not given),17,-1,375
O=C(CNC(=O)c1cccc(Cl)c1)N/N=C/C=C/c1ccccc1,-26,-10,239
Cc1ccc(-c2nc(CN3CCN(C(=O)C4CCCO4)CC3)cs2)cc1 (stereo not given),99*,-1,341
CN(C)c1ccc(CNC(=O)c2cc(S(=O)(=O)N3CCOCC3)cn2C)cc1,98*,0,686
Cn1nc(-c2ccc(Cl)cc2)c2cc(C(=O)N3CCOCC3)sc21,95*,5,314
NC(=O)c1cc(NC(=O)c2ccc(NS(=O)(=O)c3cccs3)cc2)cc(C(N)=O)c1,-3,-2,277
C/C(=N\Nc1ccc2nncn2n1)c1cccs1,26,0,490

# Source: PubChem
